Experimental data from different studies.
Each line is one published result; the experiments were not run side by side.
Target: Serine/threonine-protein kinase 32A (STK32A, Homo sapiens, UniProt Q8WU08)

assay	setting	endpoint	value	SMILES
binding, competition with immobilised ligand	1 µM	remaining binding	89%	Cc1c(C(=O)O)cc(-c2ccc(C3CCNCC3)cc2)c2ccc(-c3ccc(C(F)(F)F)cc3)cc12
thermal stability, DSF	10 µM	ΔTm	-0.4 °C	CN1CCC2(CC1)NC(=O)c1c(c3ccc(Cl)c(Cl)c3n1C)C2C#N (racemic)
cell-free assay, competition with immobilised ligand	1 µM	remaining binding	72%	O=C(NC[C@@H]1[C@H]2CN(C(=O)OCc3cc(C(F)(F)F)cc(C(F)(F)F)c3)C[C@@H]12)c1ccc2[nH]nnc2c1
binding	1 µM	remaining binding	47%	CN(C)c1nccc(-c2cnc3ncccn23)n1
enzyme activity, inhibitor	1 µM	remaining activity	97%	COc1cc(Cl)c(C(=O)N[C@@H](CN[C@H]2CC[C@@H](N)CC2)Cc2ccc(C#N)cc2)cc1-c1ccc(CN[C@H](C)c2ccc(C)cc2)o1
thermal stability, DSF	10 µM	ΔTm	0.2 °C	Cn1c2c(c3ccc(Cl)c(Cl)c31)C(C#N)C1(CCCCC1)NC2=O (racemic)
cell-free assay	23.5 nM	remaining signal	90%	Cc1ccc(C(=O)Nc2ccc(CN3CCN(C)CC3)c(C(F)(F)F)c2)cc1C#Cc1cnc2cccnn12
cell-free assay	20 µM	remaining signal	3.2%	Nc1ncnc2occ(-c3ccc(NC(=O)Nc4cc(C(F)(F)F)ccc4F)cc3)c12
enzyme activity, inhibitor	1 µM	inhibition	3%	CN1CC(Oc2cnc(C#N)cc2-c2ccn3nc(NC(=O)C4CC4)cc3c2)C1
thermal stability, DSF	10 µM	ΔTm	-0.3 °C	Cn1c2c(Cl)c(Cl)ccc2c2cc(N)[nH]c(=O)c21
